# Source: PubChem
# ABCB6 inh 2 = human ABCB6 transporter inhibition; Q9NP58; fluorescence ratio to DMSO, % at 10 µM; AID 602162; 360,000 tested, 0.19% active; K562-ABCB6 porphyrin accumulation, flow cytometry, 1 h; active compounds read low;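 active means fluorescence ratio to DMSO below 75%, the collection mean minus 3 SD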;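 further: signal is porphyrin accumulated inside mitochondria; lower ratio means ABCB6 inhibition with less porphyrin fluorescence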
# iPSC survival up = enhancers of human iPSC single-cell survival | hiPSC single-cell survival, ATPlite luminescence; 100% = ROCK inhibitor wells, 0% = DMSO | survival enhancement, % at 20 µM | 360,000 tested, 0.044% active | AID 602274; in the data active means survival enhancement above about 18%;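 further: cells exposed to compounds for 16 hours before the ATP read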
# SENP1 FRET inh = blocks the human SENP1 SUMO protease catalytic domain. Q9P0U3. recombinant SENP1 catalytic domain, CyPet-SUMO1-YPet FRET cleavage. inhibition, % at 10 µM. 360,000 tested, 0.21% active. AID 624204;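 active means inhibition at least 30% at 10 µM, raw YFP signal under a set limit, fluorescence ratio 0.5 to 1.5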
# Target sequence (Q9P0U3 419-644 limits assumed): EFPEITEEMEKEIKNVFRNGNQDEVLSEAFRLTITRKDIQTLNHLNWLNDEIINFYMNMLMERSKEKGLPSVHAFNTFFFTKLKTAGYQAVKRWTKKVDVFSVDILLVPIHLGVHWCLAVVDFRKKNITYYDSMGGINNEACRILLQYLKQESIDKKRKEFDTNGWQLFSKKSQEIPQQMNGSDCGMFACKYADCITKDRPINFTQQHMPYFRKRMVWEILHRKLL
#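 Assay system: hSENP1 catalytic domain, recombinant. Amount: SENP1 enzyme, 20 pM final. Schedule: 50 min reaction, RT, dark. Technique: FRET, CFP and YFP emission. Control set: no-enzyme wells low, DMSO-plus-enzyme wells high control.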
# FAS TE block = blocks the thioesterase domain of human fatty acid synthase; P49327; recombinant FAS-TE, OMFH fluorogenic substrate, fluorescence endpoint; inhibition, % at 15 µM; 360,000 tested, 0.67% active;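 active means compounds whose normalised, plate-corrected inhibition of enzyme fluorescence in the single-dose primary screen is 50% or more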
# FAS-TE conf = confirmation of human fatty acid synthase thioesterase inhibitors | shares compounds with FAS TE block | recombinant FAS-TE, OMFH fluorogenic substrate, fluorescence | inhibition, % at 15 µM | 2,300 tested, 45% active;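 active means compounds inhibiting the enzyme by at least 50% at 15 µM in any one of the replicates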
# Numbers stand for hits; – = inactive; · = no result given. This is a sample that favours compounds with a hit; in the whole collection about 1.1% have one here.
SMILES,ABCB6 inh 2,iPSC survival up,SENP1 FRET inh,FAS TE block,FAS-TE conf
COc1ccc(-c2cc(C)no2)cc1S(=O)(=O)N1CCN(c2ccc([N+](=O)[O-])cc2)CC1,–,–,–,50,–
Cc1cc(=O)n2[nH]c(-c3ccc(C(C)(C)C)cc3)cc2n1,–,–,–,63,44
CCc1ccc(OCC(=O)NNC(=O)C2CCC2)cc1,–,–,–,–,·
O=C(C[C@H]1C[C@H](C(=O)N2CCOCC2)[C@@]2(CCC3CCCC3)c3[nH]c4cc(-c5ccco5)ccc4c3CCN2C1=O)NCCc1ccccn1,–,–,–,64.5,71.0
CCN1C(=O)[C@H]2[C@@H](c3ccc(C)cc3)N3C(=O)N(c4cccc(Br)c4)C(=O)[C@@]3(Cc3ccccc3)[C@H]2C1=O,–,–,–,67,–
CN1C(=O)/C(=C\c2cc(N=Nc3ccccc3)ccc2O)SC1=S,–,–,–,66,38
O=C(N/C(=C/C=C/c1ccccc1)C(=O)N1CCOCC1)c1ccccc1Cl,–,–,–,–,·
O=C(Nc1nc(-c2ccccc2)c(C(=O)c2ccccc2)s1)c1ccc(S(=O)(=O)N2CCCC2)cc1,–,–,–,82.6,–
CCOC(=O)C1=C(C)Nc2sc(C(=O)c3ccc(F)cc3)c(N)c2C1c1ccc(C(=O)OC)cc1 (stereo not drawn),–,–,–,–,·
Cc1ccc(S(=O)(=O)N2C[C@H]3C(=O)C[C@@H](c4ccccc4)N(S(=O)(=O)c4ccc(C)cc4)[C@H]3C[C@H]2c2cccs2)cc1,–,–,–,–,·
CN(CCc1ccccc1)C(=O)c1ccc(NC(=O)Cc2cccc(NC(=O)C3CCN(S(=O)(=O)c4cccc([N+](=O)[O-])c4)CC3)c2)cc1,–,–,–,54.6,–
O=C(NC(=S)Nc1cccc(C(F)(F)F)c1)c1ccc2nonc2c1,–,–,–,51,–
CC1CC(C)CN(C(=O)COC(=O)c2ccc3ccccc3n2)C1 (stereo not drawn),–,–,–,–,·
CS(=O)(=O)N(CC(=O)N/N=C/c1cc([N+](=O)[O-])ccc1Cl)c1ccccc1,–,–,–,–,·
Cc1cc(NC(=O)c2ccc(Cl)cc2Cl)n(CCC#N)n1,–,–,–,–,·
Cc1ccc(COC(=O)c2cccc(S(=O)(=O)N3CCCCCC3)c2)cc1,–,–,–,–,·
COC(=O)c1ccc(CNC(=O)CNC(=O)c2sc3ccccc3c2Cl)cc1,–,–,–,–,·
CCC12CN(C(=O)c3ccc([N+](=O)[O-])cc3)CC(CC)(CN(C(=O)c3ccc([N+](=O)[O-])cc3)C1)C2=O,–,–,–,58.4,–
COc1cccc(CNC(=O)COC(=O)c2cc([N+](=O)[O-])ccc2N2CCCC2)c1,–,–,–,81,85
CN(CCc1ccccc1)C(=O)c1ccc(NC(=O)Cc2ccc(NC(=O)C3CCN(S(=O)(=O)c4cccc([N+](=O)[O-])c4)CC3)cc2)cc1,–,–,–,62,–
Cc1ccc(CN2CC(=O)N3[C@H]4c5cc(C)ccc5OC[C@@H]4[C@H](c4ccccc4)[C@]3(C)C2=O)cc1,–,–,–,52,–
COc1ccc2c(c1)OC[C@H]1[C@H]2N2C(=O)c3cc(Br)ccc3NC(=O)[C@@]2(C)[C@H]1c1ccccc1,–,–,–,86,–
CCCCc1ccc(NC(=O)CN(C)CC(=O)Nc2ccccc2Cl)cc1,–,–,–,–,·
CS(=O)(=O)c1ccc(Cl)c(NC(=O)CSc2nc3ccccc3c(=O)n2CCCN2CCOCC2)c1,–,–,–,–,·
O=[N+]([O-])c1cccc(OCCN2CCC(Cc3ccccc3)CC2)c1,–,–,–,63.1,67.3
SMILES,ABCB6 inh 2,iPSC survival up,SENP1 FRET inh,FAS TE block,FAS-TE conf
CC(=O)C1=C(C)Nc2ncnn2C1c1ccccc1F (stereo not drawn),–,–,–,–,·
COc1cccc(OCCOc2ccc(/C=C3/SC(=S)NC3=O)cc2)c1,–,–,–,68,–
O=C(c1ccc([N+](=O)[O-])cc1)N1CCC(Cc2ccccc2)CC1,–,–,–,59.0,54.2
Cc1ccc(NC(=O)CSc2nnc(C)n2C2CC2)cc1S(=O)(=O)N1CCOCC1,–,–,–,–,·
Cc1ccc(S(=O)(=O)N2C[C@H]3C(=O)C[C@@H](c4ccccc4)N(S(=O)(=O)c4ccc(C)cc4)[C@H]3C[C@H]2c2cccc(Cl)c2)cc1,–,–,–,–,·
CCCCCc1nc2sc3c(c2c(=O)n1NC(=O)c1ccc([N+](=O)[O-])cc1)CC(C)(C)OC3,–,–,–,78,63
CNC(=O)C1CCC(=O)N1Cc1c[nH]c2ccccc12 (stereo not drawn),–,–,–,–,·
Cc1ccc(S(=O)(=O)N2C[C@H]3C(=O)C[C@@H]4C(=O)N(c5ccccc5)C(=O)[C@@H]4[C@@H]3C[C@H]2c2cccc(Cl)c2)cc1,–,–,–,85.0,–
COC(=O)c1sc2ccccc2c1NC(=O)c1ccc(S(=O)(=O)N2CCCCC2C)cc1 (stereo not drawn),–,–,–,–,·
CCC(=O)N1CCc2cc(S(=O)(=O)N(CC)c3cccc(C)c3)ccc21,–,–,–,–,·
CCS(=O)(=O)c1ccc(-c2csc(-c3ccccc3)n2)c(Cl)c1Cl,–,–,–,83.5,70.6
CC(C)C[C@H]1C(=O)N2CCC[C@H]2[C@]2(O)O[C@](NC(=O)C3C=C4c5cccc6[nH]c(Br)c(c56)C[C@H]4N(C)C3)(C(C)C)C(=O)N12 (stereo partly drawn),–,–,–,52,–
O=C(Nc1nnc(-c2ccccc2Cl)s1)C1CCN(S(=O)(=O)c2ccc(Cl)cc2)CC1,–,–,–,71.5,–
O=C(c1[nH]c(C(F)(F)F)nc1-c1ccccc1)N1CCN(C(=O)C2CCCO2)CC1 (stereo not drawn),–,–,–,–,·
Cc1ccc(S(=O)(=O)N2C[C@H]3C(=O)C[C@@H]4C(=O)N(c5ccccc5)C(=O)[C@@H]4[C@@H]3C[C@H]2c2cccs2)cc1,–,–,–,70.0,–
O=C(NCCCN1CCOCC1)/C(=C/c1cccs1)NC(=O)c1ccccc1,–,–,–,–,·
CCc1ccc([C@H]2C[C@H]3[C@H]4C(=O)N(c5ccccc5)C(=O)[C@H]4CC(=O)[C@@H]3CN2S(=O)(=O)c2ccc(C)cc2)cc1,–,–,–,74.2,–
CCc1ccc(C2CC3C(CN2S(=O)(=O)c2ccc(C)cc2)C(=O)CC(c2ccc(CC)cc2)N3S(=O)(=O)c2ccc(C)cc2)cc1 (stereo not drawn),·,·,–,·,·
CCc1cccc(N(CC(=O)NC2CCCCC2)C(=O)c2csnn2)c1,–,–,–,–,·
O=C(CSc1nc2ccccc2c(=O)n1-c1ccc(F)cc1)Nc1cc(S(=O)(=O)N2CCOCC2)ccc1Cl,–,–,–,78,–
COc1ccc2c(c1)[C@H]1[C@H](CO2)[C@H](c2ccccc2)[C@]2(C)C(=O)Nc3ccc(Br)cc3C(=O)N12,–,–,–,–,·
Cc1ccc(CN2CC(=O)N3[C@H]4c5cc(Cl)ccc5OC[C@@H]4[C@H](c4ccccc4)[C@]3(C)C2=O)cc1,–,–,–,84,–
N#Cc1c(-c2ccccc2)c(-c2ccccc2)nn(CC(=O)NNC(=O)Nc2ccc(Cl)c(Cl)c2)c1=O,–,–,–,69,48
O=C(Cn1cc([N+](=O)[O-])ccc1=O)NCc1ccc(Cl)cc1Cl,–,–,–,56,55
COc1c(OC(C)=O)ccc(/C=C/c2ccc3cccc(OC)c3n2)c1[N+](=O)[O-],–,–,–,–,·
O=C(/C=C/c1cccc([N+](=O)[O-])c1)N1CCN(c2ccccc2F)CC1,–,–,–,56,42
COc1ccc(C(C)=O)cc1COC(=O)c1cc(=O)c2ccccc2o1,–,–,–,–,·
CC(C)CC(=O)Nc1nc(-c2ccc(S(=O)(=O)N3CCOCC3)cc2)cs1,–,–,–,52.5,–
Cc1cc(NC(=O)CSc2nc(C)c(C)c(=O)[nH]2)no1,–,–,–,–,·
